Data on 2 molecules can be found in ChEMBL document CHEMBL3351900, “Conjugation of a nonspecific antiviral sapogenin with a specific HIV fusion inhibitor: a promising strategy for discovering new antiviral therapeutics” (J Med Chem, 2014).

The subject of series [1] is Human immunodeficiency virus 1. The series can be described thus: Antiviral activity against T20-sensitive HIV1 NL4-3 harboring gp41 D36G mutant infected in human MT2 cells. It counts as functional, organism-based. In a few lines: (§1)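 MT-2 cells (1 × 10⁴) infected with 100 TCID₅₀ virus with or without peptides at graded concentrations. Culture supernatants collected on day 4 postinfection; p24 antigen quantified by ELISA. Percent inhibition and EC₅₀ calculated; tested in triplicate, mean ± standard deviation.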

Series [2] deals with Human immunodeficiency virus 1. Description: Antiviral activity against T20-resistant HIV1 NL4-3 harboring gp41 D36G/V38A mutant infected in human MT2 cells. It counts as functional, organism-based. An outline of the steps:
as §1

The subject of series [3] is Human immunodeficiency virus 1. Description: Antiviral activity against T20-resistant HIV1 NL4-3 harboring gp41 D36G/V38A/N42D mutant infected in human MT2 cells. It counts as functional, organism-based. In a few lines: as §1
The test system of series [4] is Human immunodeficiency virus 1. The series can be described thus: Antiviral activity against T20-resistant HIV1 NL4-3 harboring gp41 D36G/N42T/N43K mutant infected in human MT2 cells. It counts as functional, organism-based. An outline of the steps:
as §1

For series [5], the system named is Human immunodeficiency virus 1. Description: Antiviral activity against T20-resistant HIV1 NL4-3 harboring gp41 D36G/V38E/N42S mutant infected in human MT2 cells. The series is classed as functional, organism-based. In a few lines: as §1
Series [6] deals with Human immunodeficiency virus 1. The series can be described thus: Antiviral activity against T20-resistant HIV1 NL4-3 harboring gp41 D36G/V38A/N42T mutant infected in human MT2 cells. It counts as functional, organism-based. An outline of the steps:
as §1

Series [7] has as its system Human immunodeficiency virus 1. Description: Ratio of EC50 for T20-resistant HIV1 NL4-3 harboring gp41 D36G/V38A mutant infected in human MT2 cells to EC50 for T20-sensitive HIV1 NL4-3 harboring gp41 D36G mutant infected in human MT2 cells. The series is classed as functional. An outline of the steps: (§2)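 MT-2 cells (1 × 10⁴) infected with 100 TCID₅₀ of HIV-1 NL4-3 gp41 mutant virus with or without peptide at graded concentrations. Culture supernatants collected on day 4 postinfection and p24 antigen measured by ELISA. Percent inhibition and EC₅₀ calculated, triplicate, mean ± standard deviation. Fold change = EC₅₀ against each mutant divided by EC₅₀ against the D36G strain.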

The subject of series [8] is Human immunodeficiency virus 1. Description: Ratio of EC50 for T20-resistant HIV1 NL4-3 harboring gp41 D36G/V38A/N42D mutant infected in human MT2 cells to EC50 for T20-sensitive HIV1 NL4-3 harboring gp41 D36G mutant infected in human MT2 cells. It counts as functional. An outline of the steps: as §2
Series [9] relates to Human immunodeficiency virus 1. Description: Ratio of EC50 for T20-resistant HIV1 NL4-3 harboring gp41 D36G/N42T/N43K mutant infected in human MT2 cells to EC50 for T20-sensitive HIV1 NL4-3 harboring gp41 D36G mutant infected in human MT2 cells. The series is classed as functional. An outline of the steps: as §2
Series [10] concerns Human immunodeficiency virus 1. Description: Ratio of EC50 for T20-resistant HIV1 NL4-3 harboring gp41 D36G/V38E/N42S mutant infected in human MT2 cells to EC50 for T20-sensitive HIV1 NL4-3 harboring gp41 D36G mutant infected in human MT2 cells. The series is classed as functional. An outline of the steps: as §2
Series [11] deals with Human immunodeficiency virus 1. The series can be described thus: Ratio of EC50 for T20-resistant HIV1 NL4-3 harboring gp41 D36G/V38A/N42T mutant infected in human MT2 cells to EC50 for T20-sensitive HIV1 NL4-3 harboring gp41 D36G mutant infected in human MT2 cells. It counts as functional. In a few lines: as §2
The subject of series [12] is Rattus norvegicus. Description: AUC (0 to t) in rat at 4 mg/kg, iv administered as single dose. The series is classed as ADME, organism-based, Plasma. Set-up: dose 4 mg/kg, route intravenous. Conditions: in vivo. In a few lines: (§3)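 Rats given one intravenous dose of 4 mg/kg. Peptide measured in plasma over time. Parameters (AUC(0−t), MRT(0−t), t1/2, Vd, Cmax) derived by model-independent analysis.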

Series [13] relates to Rattus norvegicus. Description: Half life in rat at 4 mg/kg, iv at 4 mg/kg, iv administered as single dose. As to conditions: in vivo. It counts as ADME, organism-based. An outline of the steps: as §3
Series [14] in a line: Volume of distribution in rat at 4 mg/kg, iv administered as single dose. The series is classed as ADME, organism-based. Set-up: dose 4 mg/kg, route intravenous. As to conditions: in vivo. An outline of the steps: as §3
The test system of series [15] is Rattus norvegicus. The series can be described thus: Cmax in rat at 4 mg/kg, iv administered as single dose. Conditions: in vivo. It counts as ADME, organism-based. Set-up: dose 4 mg/kg, route intravenous. In a few lines: as §3
Series [16] is described as follows: Half life in rat liver homogenate at 8 ug/ml. It counts as ADME, tissue-based.
Series [17] is described as follows: Half life of the compound at 8 ug/ml by proteinase K digestion assay. It counts as ADME.
Series [18] in a line: Half life in rat kidney homogenate at 8 ug/ml. The series is classed as ADME, tissue-based.
Series [19] concerns Human immunodeficiency virus 1. The series can be described thus: Antiviral activity against HIV1 3B infected in human MT2 cells assessed as inhibition of viral p24 antigen production by ELISA. It counts as functional, organism-based. Conditions: Human immunodeficiency virus 1, 3B. In a few lines:
as §1

The nature of series [20]: Cytotoxicity against human MT2 cells after 4 days by XTT assay. The series is classed as cell-based. In a few lines:
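MT-2 cells (5 × 10⁵/mL) mixed with equal volumes of graded conjugate concentrations and held at 37 °C for 4 days. XTT (1 mg/mL) with 0.02 μM phenazine methosulfate added for 4 h, then A450 read. CC50 calculated from the dose–response.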

Series [21] relates to Human immunodeficiency virus 1. The series can be described thus: Antiviral activity against HIV1 BaL infected in human […] cells assessed as inhibition of viral replication. As to conditions: Human immunodeficiency virus 1, BaL. The series is classed as functional, organism-based. In a few lines: as §1
Series [22] in a line: Selectivity index, ratio of CC50 for human MT2 cells to EC50 for HIV1 3B infected in human MT2 cells. It counts as toxicity, cell-based. Conditions: read-out: Ratio CC50/EC50.
The target in series [23] is GP41 (Human immunodeficiency virus 1) (UniProt Q76270). Description: Ratio of EC50 for HIV1 gp41-induced cell-cell fusion between viral envelope expressing human HL2/3 cells to CD4/CCR5 receptor expressing TZM-bl cells with wash out to EC50 for HIV1 gp41-induced cell-cell fusion between viral envelope expressing human HL2/3 cells to CD4/CCR5 receptor expressing TZM-bl cells. It counts as cell-based. An outline of the steps: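 Peptides preincubated with TZM-bl cells at 37 °C for 1 h, with or without washing away unbound peptide. EC50 compared between washed and unwashed cells, giving the n-fold change. Triplicates, mean ± SD.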

Series [24] has the same target. The series can be described thus: Inhibition of HIV1 gp41 NHR assessed as inhibition of 6HB formation by FRET assay. An outline of the steps:
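FRET competition assay. A bpy-labelled 31-mer NHR pocket peptide is trimerized by Fe(II) into env2.0, which quenches the Lucifer-yellow-tagged CP2 probe. Displacement of the probe raises fluorescence. Used 7 μM binding sites (three per trimer) and 1 μM CP2-LY.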

Usually pEC50 stands for the EC50 on a negative log10 scale, so that one unit is a factor of ten. For orientation: Vd means the apparent volume that relates the amount in the body to the concentration in plasma or blood. Low readings indicate confinement near the circulation, high ones extensive tissue distribution. Broadly, the Cmax is the peak of the concentration-time curve. A word on the half-life: it is how long it takes for the measured level to halve. As a reminder, the CC50 is the concentration giving 50% cytotoxicity. Higher therefore signals better tolerance by the cells.

pEC50: −log10 of the molar value. Calls of active or inactive are those of the source. The rule behind the calls is not given here. Peptide text beside a SMILES is read from it. * marks the point of attachment. X11 = CCCc1cn(CC(=O)*)nn1; βAla = NCCC(=O)O

For the molecule enfuvirtide, the pEC50 in series [1] is 7.39; in series [2], less than 5.70; in series [3], less than 5.70; in series [4], less than 5.70; in series [5], less than 5.70; in series [6] it was less than 5.70. For the same molecule, the pEC50 in series [19] was 7.96; in series [21] it was 8.54. Besides, the “Ratio EC50” value in [7] is more than 50; in [8] it was more than 50; in [9] it was more than 50; in series [10], more than 50; in series [11], more than 50; in [23], 39. Besides, the AUCt in the series on Rattus norvegicus [12] was 26900 ng·h/mL. The molecule further returned a t1/2 in the series on Rattus norvegicus [13] of 131 min. The molecule further showed a Vd in [14] of 0.44 L/kg. In the series on Rattus norvegicus [15], this molecule gave a Cmax of 25500 ng/mL. Besides, the half-life at 8 ug/ml in [16] was 31 min; in series [17], 19.4 min; in series [18], 16.9 min. The CC50 at 96 h in series [20] is more than 25000 nM. Further, the selectivity ratio in [22] is more than 2290.

Turning to `CCCc1cn(CC(=O)NCCC(=O)N[C@@H](CC(N)=O)C(=O)N[C@@H](CC(N)=O)C(=O)N[C@@H](Cc2ccc(O)cc2)C(=O)N[C@H](C(=O)N[C@@H](CO)C(=O)N[C@@H](CC(C)C)C(=O)N[C@H](C(=O)N[C@@H](Cc2cnc[nH]2)C(=O)N[C@@H](CO)C(=O)N[C@@H](CC(C)C)C(=O)N[C@H](C(=O)N[C@@H](CCC(=O)O)C(=O)N[C@@H](CCC(=O)O)C(=O)N[C@@H](CO)C(=O)N[C@@H](CCC(N)=O)C(=O)N[C@@H](CC(N)=O)C(=O)N[C@@H](CCC(N)=O)C(=O)N[C@@H](CCC(N)=O)C(=O)N[C@@H](CCC(=O)O)C(=O)N[C@@H](CCCCN)C(=O)N[C@@H](CC(N)=O)C(=O)N[C@@H](CCC(=O)O)C(=O)N[C@@H](CCC(N)=O)C(=O)N[C@@H](CCC(=O)O)C(=O)N[C@@H](CC(C)C)C(=O)N[C@@H](CC(C)C)C(N)=O)[C@@H](C)CC)[C@@H](C)CC)[C@@H](C)O)nn1` ({X11-βAla}-NNYTSLIHSLIEESQNQQEKNEQELL-NH2), the inhibition entry in [24] is “inactive”.
